Test results published in ChEMBL document CHEMBL3588757, “Structure-based design, synthesis and biological testing of piperazine-linked bis-epipodophyllotoxin etoposide analogs” (Bioorg Med Chem, 2015).

Assays:
Type in all cases: functional
OVCAR-8 = assay: Cytotoxicity against human OVCAR8 cells by SRB assay
Summary of the method: (§1)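 NCI-60 panel screen; 5-dose testing giving GI50 per cell line, plus a single 10 µM one-dose test. Method details not given beyond the NCI screen.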

TK-10 [1] = assay: Cytotoxicity against human TK10 cells by SRB assay; summary of the method: as §1
MCF7 = assay: Cytotoxicity against human MCF7 cells by SRB assay; summary of the method: as §1
NCI-H522 [2] = assay: Cytotoxicity against human NCI-H522 cells assessed as cell growth at 0.005 uM by SRB assay; conditions: read-out: Activity
SF-539 = assay: Cytotoxicity against human SF539 cells assessed as cell growth at 0.005 uM by SRB assay; conditions: read-out: Activity
LOX IMVI [3] = assay: Cytotoxicity against human LOXIMVI cells assessed as cell growth at 0.005 uM by SRB assay; conditions: read-out: Activity
UACC-62 [4] = assay: Cytotoxicity against human UACC62 cells assessed as cell growth at 0.005 uM by SRB assay; conditions: read-out: Activity
786-0 = assay: Cytotoxicity against human 786-0 cells assessed as cell growth at 0.005 uM by SRB assay; conditions: read-out: Activity
KM12 = assay: Cytotoxicity against human KM12 cells assessed as cell growth at 0.05 uM by SRB assay; conditions: read-out: Activity
LOX IMVI [5] = assay: Cytotoxicity against human LOXIMVI cells assessed as cell growth at 0.05 uM by SRB assay; conditions: read-out: Activity
SK-MEL-28 [6] = assay: Cytotoxicity against human SK-MEL-28 cells assessed as cell growth at 0.05 uM by SRB assay; conditions: read-out: Activity
TK-10 [7] = assay: Cytotoxicity against human TK10 cells assessed as cell growth at 0.05 uM by SRB assay; conditions: read-out: Activity
UO-31 = assay: Cytotoxicity against human UO31 cells assessed as cell growth at 0.05 uM by SRB assay; conditions: read-out: Activity
MOLT-4 = assay: Cytotoxicity against human MOLT4 cells assessed as cell growth at 0.5 uM by SRB assay; conditions: read-out: Activity
NCI-H226 [8] = assay: Cytotoxicity against human NCI-H226 cells assessed as cell growth at 0.5 uM by SRB assay; conditions: read-out: Activity
NCI-H322M [9] = assay: Cytotoxicity against human NCI-H322M cells assessed as cell growth at 0.5 uM by SRB assay; conditions: read-out: Activity
ACHN = assay: Cytotoxicity against human ACHN cells assessed as cell growth at 0.5 uM by SRB assay; conditions: read-out: Activity
MDA-MB-231 = assay: Cytotoxicity against human MDA-MB-231/ATCC cells assessed as cell growth at 0.5 uM by SRB assay; conditions: read-out: Activity
NCI-H226 [10] = assay: Cytotoxicity against human NCI-H226 cells assessed as cell growth at 5 uM by SRB assay; conditions: read-out: Activity
NCI-H322M [11] = assay: Cytotoxicity against human NCI-H322M cells assessed as cell growth at 5 uM by SRB assay; conditions: read-out: Activity
NCI-H522 [12] = assay: Cytotoxicity against human NCI-H522 cells assessed as cell growth at 5 uM by SRB assay; conditions: read-out: Activity
SK-MEL-28 [13] = assay: Cytotoxicity against human SK-MEL-28 cells assessed as cell growth at 5 uM by SRB assay; conditions: read-out: Activity
UACC-257 = assay: Cytotoxicity against human UACC257 cells assessed as cell growth at 5 uM by SRB assay; conditions: read-out: Activity
UACC-62 [14] = assay: Cytotoxicity against human UACC62 cells assessed as cell growth at 5 uM by SRB assay; conditions: read-out: Activity
OVCAR-3 = assay: Cytotoxicity against human OVCAR3 cells assessed as cell growth at 5 uM by SRB assay; conditions: read-out: Activity
OVCAR-5 = assay: Cytotoxicity against human OVCAR5 cells assessed as cell growth at 5 uM by SRB assay; conditions: read-out: Activity
NCI-H226 [15] = assay: Cytotoxicity against human NCI-H226 cells assessed as cell growth at 50 uM by SRB assay; conditions: read-out: Activity
NCI-H322M [16] = assay: Cytotoxicity against human NCI-H322M cells assessed as cell growth at 50 uM by SRB assay; conditions: read-out: Activity
[17] = read-out: pLC50 (the source's name) (converted)
[18] = read-out: LC50 (the source's name)

Molecule `COc1cc([C@@H]2c3cc4c(cc3[C@@H](NC(=O)CN3CCN(CCCCCCN5CCN(CC(=O)N[C@@H]6c7cc8c(cc7[C@@H](c7cc(OC)c(O)c(OC)c7)[C@H]7C(=O)OC[C@@H]76)OCO8)CC5)CC3)[C@H]3COC(=O)[C@H]23)OCO4)cc(OC)c1O` has a TGI (OVCAR-8; read-out: TGI) of over 50 µM, a GI50 (OVCAR-8; read-out: pGI50 (converted)) of 35.5 µM and a CC50 (OVCAR-8; [17]) of over 50.1 µM. For the same molecule, the TGI (OVCAR-8; read-out: pTGI (converted)) was over 50.1 µM, the GI50 (TK-10 [1]; read-out: GI50) was over 50 µM and the CC50 (TK-10 [1]; [18]) was over 50 µM. For the same molecule, the TGI (TK-10 [1]; read-out: TGI) was over 50 µM, the GI50 (TK-10 [1]; read-out: pGI50 (converted)) was over 50.1 µM and the CC50 (TK-10 [1]; [17]) was over 50.1 µM. For the same molecule, the TGI (TK-10 [1]; read-out: pTGI (converted)) was over 50.1 µM, the GI50 (MCF7; read-out: GI50) was 0.195 µM and the CC50 (MCF7; [18]) was over 50 µM. It also gave a TGI (MCF7; read-out: TGI) of over 50 µM, a GI50 (MCF7; read-out: pGI50 (converted)) of 0.195 µM and a CC50 (MCF7; [17]) of over 50.1 µM. It also gave a TGI (MCF7; read-out: pTGI (converted)) of over 50.1 µM, a growth at 0.005 µM (NCI-H522 [2]) of 99% and a growth at 0.005 µM (SF-539) of 94%. It also gave a growth at 0.005 µM (LOX IMVI [3]) of 98%, a growth at 0.005 µM (UACC-62 [4]) of 97% and a growth at 0.005 µM (786-0) of 89%. The growth at 0.05 µM (KM12) was 103%, the growth at 0.05 µM (LOX IMVI [5]) was 88% and the growth at 0.05 µM (SK-MEL-28 [6]) was 106%. The growth at 0.05 µM (TK-10 [7]) was 98%, the growth at 0.05 µM (UO-31) was 97% and the growth at 0.5 µM (MOLT-4) was 23%. For the same molecule, the growth at 0.5 µM (NCI-H226 [8]) was 73%, the growth at 0.5 µM (NCI-H322M [9]) was 93% and the growth at 0.5 µM (ACHN) was 95%. It also gave a growth at 0.5 µM (MDA-MB-231) of 97%, a growth at 5 µM (NCI-H226 [10]) of 52% and a growth at 5 µM (NCI-H322M [11]) of 99%. For the same molecule, the growth at 5 µM (NCI-H522 [12]) was 51%, the growth at 5 µM (SK-MEL-28 [13]) was 56% and the growth at 5 µM (UACC-257) was 62%. The growth at 5 µM (UACC-62 [14]) was 29%, the growth at 5 µM (OVCAR-3) was 63% and the growth at 5 µM (OVCAR-5) was 58%. The growth at 50 µM (NCI-H226 [15]) was -2% and the growth at 50 µM (NCI-H322M [16]) was 37%.
